Data from ChEMBL document CHEMBL3045116, “Synthesis and biological evaluation of 2-(5-substituted-1-((diethylamino)methyl)-2-oxoindolin-3-ylidene)-N-substituted-hydrazinecarbothioamides” (Med Chem Res, 2013).

How the values were obtained:
Escherichia coli = experiment: Antibacterial activity against Escherichia coli assessed as growth inhibition at 50 ug/ml by cup-plate method (reference value: 8 to 10 mm); type: functional; conditions: read-out: DIZ
[1] = system: Mammalian orthoreovirus 1; experiment: Antiviral activity against Mammalian orthoreovirus 1 infected African green monkey Vero cells assessed as reduction of virus-induced cytopathic effect after 3 days by colorimetric formazan-based MTS assay; type: functional, organism-based; conditions: Mammalian orthoreovirus 1, Vero, 72 h
Procedure, shortened: (§1)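 Cells grown to confluency in 96-well plates ([…], Vero for lines 9–10) were infected with 100 CCID50 of virus, and serial compound dilutions were added at infection. Plates were incubated at 37 °C for 3 days, until complete CPE appeared in untreated virus controls.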

Vaccinia virus = experiment: Antiviral activity against Vaccinia virus infected human HEL cells assessed as reduction of virus-induced cytopathic effect after 3 days by colorimetric formazan-based MTS assay; type: functional, organism-based; conditions: Orthopoxvirus vaccinia, 72 h
Procedure, shortened: (§2)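 Confluent cell monolayers were infected with 100 CCID50 of virus, and serial dilutions of compound were added at the time of infection.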

Felid alphaherpesvirus 1 = experiment: Antiviral activity against Felid herpesvirus 1 infected cat CRFK cells assessed as reduction of virus-induced cytopathic effect after 3 days by colorimetric formazan-based MTS assay; type: functional, organism-based; conditions: Felid alphaherpesvirus 1, CRFK, 72 h; procedure, shortened: as §1
[2] = system: Vesicular stomatitis virus; experiment: Antiviral activity against Vesicular stomatitis virus infected human HeLa cells assessed as reduction of virus-induced cytopathic effect after 3 days by colorimetric formazan-based MTS assay; type: functional, organism-based; conditions: 72 h; procedure, shortened: as §2
Aspergillus niger = experiment: Antifungal activity against Aspergillus niger assessed as growth inhibition at 50 ug/ml by cup-plate method (reference value: 8 to 10 mm); type: functional; conditions: read-out: DIZ
Punta Toro virus = experiment: Antiviral activity against Punta Toro virus infected in African green monkey Vero cells assessed as reduction of virus-induced cytopathic effect after 3 days by colorimetric formazan-based MTS assay; type: functional, organism-based; conditions: 72 h; procedure, shortened: as §2
Influenza A virus = experiment: Antiviral activity against Unidentified Influenza A virus (H1N1) infected MDCK cells assessed as reduction of virus-induced cytopathic effect after 3 days by colorimetric formazan-based MTS assay; type: functional, organism-based; conditions: 72 h; procedure, shortened: as §2
Human respirovirus 3 = experiment: Antiviral activity against Human parainfluenza virus 3 infected African green monkey Vero cells assessed as reduction of virus-induced cytopathic effect after 3 days by colorimetric formazan-based MTS assay; type: functional, organism-based; conditions: Human respirovirus 3, Vero, 72 h; procedure, shortened: as §1
[3] = Cytotoxicity against Felis catus (cat) CRFK cells assessed as change in cellular morphology; type: cell-based; conditions: crfk
Procedure, shortened: (§3)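 Uninfected cells were exposed to compound in parallel with the antiviral cultures. The read-out is the minimum cytotoxic concentration that causes a microscopically detectable alteration of normal cell morphology.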

[4] = (§4) Cytotoxicity against MDCK cells assessed as change in cellular morphology; type: cell-based, Canis lupus familiaris; conditions: dog, MDCK cells; procedure, shortened: as §3
MDCK = experiment: as §4; type: cell-based, Canis lupus familiaris; conditions: dog, mdck; procedure, shortened: as §3
Respirovirus muris = experiment: Antiviral activity against Sendai virus infected African green monkey Vero cells assessed as reduction of virus-induced cytopathic effect after 3 days by colorimetric formazan-based MTS assay; type: functional, organism-based; conditions: 72 h
Proteus vulgaris = experiment: Antibacterial activity against Proteus vulgaris assessed as growth inhibition at 50 ug/ml by cup-plate method (reference value: 8 to 10 mm); type: functional; conditions: read-out: DIZ
Coxsackievirus B4 [5] = experiment: Antiviral activity against Human coxsackievirus B4 infected human HeLa cells assessed as reduction of virus-induced cytopathic effect after 3 days by colorimetric formazan-based MTS assay; type: functional, organism-based; conditions: Enterovirus B, 72 h; procedure, shortened: as §2
Staphylococcus aureus = experiment: Antibacterial activity against Staphylococcus aureus assessed as growth inhibition at 50 ug/ml by cup-plate method (reference value: 8 to 10 mm); type: functional; conditions: read-out: DIZ
Human alphaherpesvirus 2 = experiment: Antiviral activity against Human herpesvirus 2 strain G infected human HEL cells assessed as reduction of virus-induced cytopathic effect after 3 days by colorimetric formazan-based MTS assay; type: functional, organism-based; conditions: Human alphaherpesvirus 2, strain G, 72 h; procedure, shortened: as §2
[6] = Inhibition of beta lactamase assessed as increase in time taken for iodine decolorization relative to control; set-up: concentration or dose not given beside the values; conditions: concentration not given here
Salmonella typhi = experiment: Antibacterial activity against Salmonella enterica subsp. enterica serovar Typhi assessed as growth inhibition at 50 ug/ml by cup-plate method (reference value: 8 to 10 mm); type: functional; conditions: read-out: DIZ
[7] = Cytotoxicity against Homo sapiens (human) HEL cells assessed as change in cellular morphology; type: cell-based
Human alphaherpesvirus 1 [8] = experiment: Antiviral activity against acyclovir-resistant thymidine kinase negative Human herpesvirus 1 strain KOS infected human HEL cells assessed as reduction of virus-induced cytopathic effect after 3 days by colorimetric formazan-based MTS assay; type: functional, organism-based; conditions: Human alphaherpesvirus 1, KOS, 72 h; procedure, shortened: as §2
[9] = Cytotoxicity against Chlorocebus aethiops (African green monkey) Vero cells assessed as change in cellular morphology; type: cell-based; conditions: chlorocebus sabaeus
Coxsackievirus B4 [10] = experiment: Antiviral activity against Human coxsackievirus B4 infected African green monkey Vero cells assessed as reduction of virus-induced cytopathic effect after 3 days by colorimetric formazan-based MTS assay; type: functional, organism-based; conditions: Enterovirus B, 72 h; procedure, shortened: as §2
Candida albicans = experiment: Antifungal activity against Candida albicans assessed as growth inhibition at 50 ug/ml by cup-plate method (reference value: 8 to 10 mm); type: functional; conditions: read-out: DIZ
Influenza A virus H3N2 = experiment: Antiviral activity against Influenza A virus H3N2 infected MDCK cells assessed as reduction of virus-induced cytopathic effect after 3 days by colorimetric formazan-based MTS assay; type: functional, organism-based; conditions: 72 h; procedure, shortened: as §2
[11] = system: Vesicular stomatitis virus; experiment: Antiviral activity against Vesicular stomatitis virus infected human HEL cells assessed as reduction of virus-induced cytopathic effect after 3 days by colorimetric formazan-based MTS assay; type: functional, organism-based; conditions: 72 h; procedure, shortened: as §2
Human alphaherpesvirus 1 [12] = experiment: Antiviral activity against Human herpesvirus 1 strain KOS infected human HEL cells assessed as reduction of virus-induced cytopathic effect after 3 days by colorimetric formazan-based MTS assay; type: functional, organism-based; conditions: Human alphaherpesvirus 1, KOS, 72 h; procedure, shortened: as §2
Bacillus subtilis = experiment: Antibacterial activity against Bacillus subtilis assessed as growth inhibition at 50 ug/ml by cup-plate method (reference value: 8 to 10 mm); type: functional; conditions: read-out: DIZ
Klebsiella pneumoniae = experiment: Antibacterial activity against Klebsiella pneumoniae assessed as growth inhibition at 50 ug/ml by cup-plate method (reference value: 8 to 10 mm); type: functional; conditions: read-out: DIZ
[13] = system: Respiratory syncytial virus; experiment: Antiviral activity against Respiratory syncytial virus infected human HeLa cells assessed as reduction of virus-induced cytopathic effect after 3 days by colorimetric formazan-based MTS assay; type: functional, organism-based; conditions: 72 h; procedure, shortened: as §2
L1210 = experiment: Cytotoxicity against Mus musculus (mouse) L1210 cells assessed as growth inhibition after 48 hr by coulter counter analysis; type: functional, cell-based; conditions: L1210, 48 h
Procedure, shortened: (§5)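 Cells in growth medium were allowed to proliferate with variable compound amounts at 37 °C in a humidified CO2 atmosphere. Incubation ran 48 h for L1210, 72 h for CEM and 96 h for HeLa. Cells were then counted with a Coulter counter.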

Influenza B virus = experiment: Antiviral activity against Influenza B virus infected in MDCK cells assessed as reduction of virus-induced cytopathic effect after 3 days by colorimetric formazan-based MTS assay; type: functional, organism-based; conditions: 72 h; procedure, shortened: as §2
CCRF-CEM = experiment: Cytotoxicity against Homo sapiens (human) CEM cells assessed as growth inhibition after 72 hr by coulter counter analysis; type: functional, cell-based; procedure, shortened: as §5
[14] = (§6) Cytotoxicity against Homo sapiens (human) HeLa cells assessed as change in cellular morphology; type: cell-based; conditions: HeLa cells; procedure, shortened: as §3
HeLa = experiment: as §6; type: cell-based; conditions: hela; procedure, shortened: as §3
[15] = system: Feline infectious peritonitis virus; experiment: Antiviral activity against Feline Infectious peritonitis virus infected cat CRFK cells assessed as reduction of virus-induced cytopathic effect after 3 days by colorimetric formazan-based MTS assay; type: functional, organism-based; conditions: Alphacoronavirus 1, CRFK, 72 h; procedure, shortened: as §2
[16] = Inhibition of beta lactamase assessed as time for decolorization of iodine (reference value: 79.5 secs)

SMILES | zone of inhibition at 50 µg/mL (Escherichia coli) | EC50 [1] | EC50 (Vaccinia virus) | EC50 (Felid alphaherpesvirus 1) | EC50 [2] | zone of inhibition at 50 µg/mL (Aspergillus niger) | EC50 (Punta Toro virus) | EC50 (Influenza A virus) | EC50 (Human respirovirus 3) | CC50 [3] | MCC [4] | CC50 (MDCK) | EC50 (Respirovirus muris) | zone of inhibition at 50 µg/mL (Proteus vulgaris) | EC50 (Coxsackievirus B4 [5]) | zone of inhibition at 50 µg/mL (Staphylococcus aureus) | EC50 (Human alphaherpesvirus 2) | inhibition [6] | zone of inhibition at 50 µg/mL (Salmonella typhi) | MCC [7] | also measured
CCN(CC)CN1C(=O)/C(=N/NC(N)=S)c2ccccc21 | 11 mm | > 100 µM | > 100 µM | > 20 µM | > 100 µM | 11 mm | > 100 µM | > 20 µM | > 100 µM | 73.8 µM | 100000 nM | 85.8 µM | > 100 µM | 11 mm | > 100 µM | 11 mm | > 100 µM | 38.2% | 11 mm | > 100 µM | EC50 (Human alphaherpesvirus 1 [8]): > 100 µM; MCC [9]: > 100 µM; EC50 (Coxsackievirus B4 [10]): > 100 µM; zone of inhibition at 50 µg/mL (Candida albicans): 11 mm; EC50 (Influenza A virus H3N2): > 20 µM; EC50 [11]: > 100 µM; EC50 (Human alphaherpesvirus 1 [12]): > 100 µM; zone of inhibition at 50 µg/mL (Bacillus subtilis): 11 mm; zone of inhibition at 50 µg/mL (Klebsiella pneumoniae): 11 mm; EC50 [13]: > 100 µM; IC50 (L1210): 121 µM; EC50 (Influenza B virus): > 20 µM; IC50 (CCRF-CEM): 164 µM; MCC [14]: > 100 µM; CC50 (HeLa): > 100 µM; EC50 [15]: > 20 µM; TIME [16]: 0.0357 h
CCN(CC)CN1C(=O)/C(=N/NC(=S)Nc2ccccc2)c2ccccc21 | 11 mm | > 20 µM | 20 µM | > 20 µM | > 20 µM | 21 mm | > 20 µM | > 0.16 µM | > 20 µM | 32.3 µM | 800 nM | 1.6 µM | > 20 µM | 21 mm | > 20 µM | 11 mm | 15 µM | 50.2% | 21 mm | > 100 µM | EC50 (Human alphaherpesvirus 1 [8]): > 100 µM; MCC [9]: 100 µM; EC50 (Coxsackievirus B4 [10]): > 20 µM; zone of inhibition at 50 µg/mL (Candida albicans): 21 mm; EC50 (Influenza A virus H3N2): > 0.16 µM; EC50 [11]: > 100 µM; EC50 (Human alphaherpesvirus 1 [12]): 20 µM; zone of inhibition at 50 µg/mL (Bacillus subtilis): 11 mm; zone of inhibition at 50 µg/mL (Klebsiella pneumoniae): 11 mm; EC50 [13]: > 20 µM; IC50 (L1210): 13 µM; EC50 (Influenza B virus): > 0.16 µM; IC50 (CCRF-CEM): 11 µM; MCC [14]: ≥ 20 µM; CC50 (HeLa): 10.8 µM; EC50 [15]: > 20 µM; TIME [16]: 0.0443 h
CCN(CC)CN1C(=O)/C(=N/NC(=S)Nc2ccc(Cl)cc2)c2ccccc21 | 21 mm | > 4 µM | ≥ 20 µM | > 0.8 µM | > 4 µM | 11 mm | > 4 µM | > 0.16 µM | > 4 µM | 4 µM | 800 nM | 0.4 µM | > 4 µM | 11 mm | > 4 µM | 11 mm | 15 µM | 38.7% | 11 mm | 100 µM | EC50 (Human alphaherpesvirus 1 [8]): ≥ 20 µM; MCC [9]: 20 µM; EC50 (Coxsackievirus B4 [10]): > 4 µM; zone of inhibition at 50 µg/mL (Candida albicans): 11 mm; EC50 (Influenza A virus H3N2): > 0.16 µM; EC50 [11]: > 20 µM; EC50 (Human alphaherpesvirus 1 [12]): 15 µM; zone of inhibition at 50 µg/mL (Bacillus subtilis): 21 mm; zone of inhibition at 50 µg/mL (Klebsiella pneumoniae): 11 mm; EC50 [13]: > 4 µM; IC50 (L1210): 11 µM; EC50 (Influenza B virus): > 0.16 µM; IC50 (CCRF-CEM): 10 µM; MCC [14]: ≥ 4 µM; CC50 (HeLa): 9.8 µM; EC50 [15]: > 0.8 µM; TIME [16]: 0.036 h
